molecular target: Acrosin (Homo sapiens) (UniProt P10323); experiment: Compound was tested for inhibition of Human acrosin by aldoses; details: not given
How it was run: (§1)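 Homologous aldoses or ketoses of different carbon chain lengths were each tested at 100 mM against purified human α-acrosin. The enzyme was preincubated with sugar for 5 min at ambient temperature, pH 7.5, with 3×10^-4 M BAPA as substrate and hydrolysis read spectrophotometrically at 253 nm. Results are % inhibition of control activity, as mean ± SE with n given.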

Chain of Acrosin (Homo sapiens) (P10323 20-42 limits assumed): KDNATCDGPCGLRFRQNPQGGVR
Chain of Acrosin (Homo sapiens) (P10323 43-343 limits assumed): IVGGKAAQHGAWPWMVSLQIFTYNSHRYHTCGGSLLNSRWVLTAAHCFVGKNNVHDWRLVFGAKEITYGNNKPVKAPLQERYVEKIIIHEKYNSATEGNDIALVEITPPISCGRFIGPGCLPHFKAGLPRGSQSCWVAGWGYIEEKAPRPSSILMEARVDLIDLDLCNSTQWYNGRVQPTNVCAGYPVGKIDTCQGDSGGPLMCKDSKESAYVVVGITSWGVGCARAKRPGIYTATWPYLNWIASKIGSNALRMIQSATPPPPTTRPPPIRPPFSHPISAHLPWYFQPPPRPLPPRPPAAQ

| Compound | inhibition [%] |
| --- | --- |
| O=CC(O)C(O)CO (centres undefined) | 40 |
| OC[C@H]1OC(O)[C@@H](O)[C@@H](O)[C@@H]1O (some centres undefined) | 48 |
| OC1OC[C@@H](O)[C@@H](O)[C@@H]1O (some centres undefined) | 36 |

molecular target: Acrosin (Homo sapiens) (UniProt P10323); experiment: Compound was tested for inhibition of Human acrosin by phosphorylated monosaccharides; design: concentration or dose not given beside the values; details: concentration not given here
How it was run: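 Phosphorylated sugars, as barium salts in the D configuration, were tested at 100 mM, limited by solubility; the parent sugars were also run at 100 mM. Each was preincubated 5 min with purified human α-acrosin before adding BAEE or BAPA. The spectrophotometric 253 nm assay measured % inhibition relative to a no-inhibitor control.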

| inhibition [%] | Compound |
| --- | --- |
| 10 | O=P(O)(O)OC[C@H]1OC(O)[C@H](O)[C@@H](O)[C@H]1O (some centres undefined) |
| 15 | O=P(O)(O)OC[C@H]1O[C@H](O)[C@H](O)[C@@H]1O |
| 45 | OC[C@H]1O[C@H](O)[C@H](O)[C@@H]1O |
| 3 | O=P(O)(O)OC1O[C@H](CO)[C@H](O)[C@H](O)[C@H]1O (some centres undefined) |

The next lines start with the compound.

| Compound | inhibition [%] |
| --- | --- |
| O=C(CO)[C@@H](O)[C@H](O)[C@H](O)CO | 46 |
| O=P(O)(O)OC[C@@]1(O)O[C@H](CO)[C@@H](O)[C@@H]1O | 9 |
| O=C[C@H](O)[C@@H](O)[C@@H](O)[C@H](O)CO | 0 |
| O=P(O)(O)OC[C@H]1O[C@](O)(CO)[C@@H](O)[C@@H]1O | 7 |
| O=P(O)(O)OC[C@H]1OC(O)(COP(=O)(O)O)[C@@H](O)[C@@H]1O (some centres undefined) | 18 |

molecular target: Acrosin (Homo sapiens) (UniProt P10323); experiment: Compound was tested for inhibition of Human acrosin by aldohexoses; design: concentration or dose not given beside the values; details: concentration not given here
How it was run: (§2)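 Purified human α-acrosin (acetic acid extract of frozen sperm, then Sephadex G-150 and CM-cellulose). Sugar at 200 mM was preincubated with enzyme for 5 min at ambient temperature in 50 mM sodium phosphate, pH 7.5. The reaction was started with 5×10^-5 M BAEE or 3×10^-4 M BAPA and followed at 253 nm. Results are % inhibition of the no-inhibitor control rate, as mean ± SE.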

| Compound | inhibition [%] |
| --- | --- |
| C[C@H](O)[C@@H](O)[C@@H](O)[C@H](O)C=O | 20 |
| C[C@H]1OC(O)[C@H](O)[C@@H](O)[C@H]1O (some centres undefined) | 62 |
| OC[C@@H]1OC(O)[C@@H](O)[C@H](O)[C@H]1O (some centres undefined) | 0 |
| OC[C@H]1OC(O)[C@H](O)[C@H](O)[C@H]1O (some centres undefined) | 0 |
| OC[C@H]1OC(O)[C@@H](O)[C@@H](O)[C@@H]1O (some centres undefined) | 60 |
| OC[C@H]1OC(O)[C@H](O)[C@@H](O)[C@@H]1O (some centres undefined) | 28 |
| OC[C@H]1O[C@@H](O)[C@H](O)[C@@H](O)[C@H]1O (stereo in doubt; form 2) | 12 |
| OC[C@H]1O[C@@H](O)[C@H](O)[C@@H](O)[C@H]1O (stereo in doubt; form 1) | 34 |

molecular target: Acrosin (Homo sapiens) (UniProt P10323); experiment: Compound was tested for inhibition of Human acrosin by aldopentoses; design: concentration or dose not given beside the values; details: concentration not given here; how it was run: as §2

| inhibition [%] | Compound |
| --- | --- |
| 40 | OC1OC[C@H](O)[C@@H](O)[C@@H]1O (some centres undefined) |
| 35 | O[C@@H]1[C@H](O)[C@@H](O)OC[C@H]1O (stereo in doubt; form 2) |
| 50 | O[C@@H]1[C@H](O)[C@@H](O)OC[C@H]1O (stereo in doubt; form 1) |
| 65 | OC[C@H]1O[C@H](O)[C@H](O)[C@@H]1O |

The next lines start with the compound.

| Compound | inhibition [%] |
| --- | --- |
| OC1OC[C@H](O)[C@H](O)[C@H]1O (some centres undefined) | 65 |
| OC1OC[C@@H](O)[C@@H](O)[C@@H]1O (some centres undefined) | 50 |
| O=C[C@H](O)[C@@H](O)[C@H](O)CO | 37 |

molecular target: Acrosin (Homo sapiens) (UniProt P10323); experiment: Compound was tested for inhibition of Human acrosin by ketoses; details: concentration not given here; how it was run: as §1

| Compound | inhibition [%] |
| --- | --- |
| O=C(CO)C(O)C(O)CO (centres undefined) | 38 |
| OC[C@H]1OC(O)(CO)[C@@H](O)[C@@H](O)[C@@H]1O (some centres undefined) | 41 |
| O=C(CO)[C@@H](O)[C@H](O)[C@H](O)CO | 47 |
| O=C(CO)CO | 15 |

molecular target: Acrosin (Homo sapiens) (UniProt P10323); experiment: Compound was tested for inhibition of Human acrosin by polyols; details: concentration not given here

| Compound | inhibition [%] |
| --- | --- |
| O[C@H]1[C@H](O)[C@@H](O)[C@H](O)[C@@H](O)[C@H]1O | 30 |
| OCC(O)CO | 28 |
| OC[C@@H](O)[C@@H](O)[C@H](O)[C@H](O)CO | 29 |
| OC[C@@H](O)[C@@H](O)[C@H](O)[C@@H](O)CO | 38 |

molecular target: Acrosin (Homo sapiens) (UniProt P10323); experiment: Compound was tested for inhibition of Human acrosin by ketohexoses; details: concentration not given here
How it was run: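 Purified human α-acrosin from acetic acid extracts of frozen sperm, run through Sephadex G-150 and CM-cellulose. Sugars at 200 mM were preincubated with the enzyme for 5 min at ambient temperature in 50 mM sodium phosphate, pH 7.5. Reaction started with 5×10^-5 M BAEE or 3×10^-4 M BAPA; hydrolysis followed at 253 nm. Percent inhibition versus inhibitor-free control, mean ± SE of 3–6 determinations.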

| Compound | inhibition [%] |
| --- | --- |
| O=C(CO)[C@@H](O)[C@H](O)[C@H](O)CO | 66 |
| O=P(O)(O)OC[C@H]1O[C@](O)(CO)[C@@H](O)[C@@H]1O | 32 |
| O=C(CO)C(O)C(O)C(O)CO (centres undefined) | 18 |
| OCC1(O)OCC(O)C(O)C1O (centres undefined) | 58 |
